Screening results as filed in PubChem BioAssay.
MPTP inh: permeability transition pore inhibition; 360,000 compounds, 1.4% hits; inhibition, % at 10 µM; AID 602449; isolated mouse mitochondria, Ca2+ swelling absorbance, 30 min;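 active means inhibition of 50% or more, scaled per plate between neutral and stimulator controls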
OX1R antag-1: blocks the human orexin 1 receptor; O43613; OX1R-expressing cells, FRET antagonist read-out; inhibition, % at 6.6 µM; 330,000 compounds, 1.8% hits; AID 485270; in the data active means inhibition mostly above about 38%, no sharp cut-off; inactive means mostly below about 40%
Target sequence (O43613 whole entry, looked up): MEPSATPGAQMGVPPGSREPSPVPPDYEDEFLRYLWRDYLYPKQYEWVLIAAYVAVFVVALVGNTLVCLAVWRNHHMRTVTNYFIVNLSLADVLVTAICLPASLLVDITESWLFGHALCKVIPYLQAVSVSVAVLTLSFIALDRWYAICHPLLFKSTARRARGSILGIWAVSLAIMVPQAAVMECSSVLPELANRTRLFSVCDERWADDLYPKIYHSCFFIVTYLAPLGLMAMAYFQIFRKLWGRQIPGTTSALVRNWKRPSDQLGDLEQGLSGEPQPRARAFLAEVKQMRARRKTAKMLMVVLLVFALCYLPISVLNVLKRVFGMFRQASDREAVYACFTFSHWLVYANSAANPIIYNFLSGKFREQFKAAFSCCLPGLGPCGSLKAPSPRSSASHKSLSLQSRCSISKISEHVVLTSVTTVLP
CHO parental Ca: counter-screen for OX1R antagonists: effect in parental CHO cells; parental CHO-K1, ATP-induced calcium, Fluo-8 fluorescence; inhibition, % at 5.6 µM; 330,000 compounds, 0.63% hits;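 active means inhibition above that plate's mean sample inhibition plus 3 SD, cut at about 26% in these data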
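Test system: parental CHO cells; detection: calcium-sensitive Fluo-8 fluorescence; evaluation: percent inhibition of calcium signal; also added: ATP as calcium-mobilizing challenge; repeats: one well per compound; control set: ATP-challenged DMSO wells low, unchallenged DMSO wells high; compound: single nominal dose of 5.6 µM per compound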
OX1R antag-2: blocks the human orexin 1 receptor; AID 434989; CHO/OX1R cells, Fluo-8 calcium fluorescence, orexin A; 330,000 compounds, 0.43% hits; inhibition, % at 5 µM;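 active means inhibition above its plate's threshold, mean inhibition of all tested compounds on the plate plus 3 SD, cut at about 37% in these data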
GPR7 antagonist: human neuropeptides B/W receptor 1 antagonism; GPR7-expressing cells, fluorescence antagonist assay; 290,000 compounds, 1.1% hits; inhibition, % at 4.4 µM; P48145; in the data active means inhibition above about 16%, passing the limit was not always enough;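 further: cells stimulated with the agonist NPW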
MPTP counter: membrane potential counter-screen of mitochondrial pore inhibitors. shares compounds with MPTP inh. isolated mitochondria, Rhodamine 123 fluorescence. inhibition, % at 10 µM. 5,000 compounds, 78% hits; in the data active means inhibition above about 22%
MPTP abs DR: dose response confirmation of mitochondrial permeability transition pore inhibitors. IC50, µM. 780 compounds, 58% hits. shares compounds with MPTP inh. isolated mitochondria swelling, absorbance. AID 651561; in the data active means IC50 below about 20 µM
MPTP cs DR: active in counter-screen for permeability transition pore inhibitors; IC50, µM; isolated mitochondria counterscreen, fluorescence read-out; 780 compounds, 49% hits; AID 651564; shares compounds with MPTP inh; in the data active means IC50 below about 80 µM
Large screens that a line does not name were inactive (follow-up assays come after a bar, where shown). Shown are actives, neighbours in structure and some others; about 3.8% of the full set was active somewhere.

CCCCc1ccc(NC(=S)Nc2cccnc2)cc1	MPTP inh 80 | MPTP counter 73
O=C1/C(=C/c2ccc(O)c(O)c2)SC(=S)N1Nc1ccccc1	MPTP inh 101 (no result: OX1R antag-1, CHO parental Ca, OX1R antag-2) | MPTP counter 56
Cc1ccc(N)c([N+](=O)[O-])c1	none (no result: GPR7 antagonist)
O=C(N/N=C/c1cc(Cl)cc([N+](=O)[O-])c1O)NC12CC3CC(CC(C3)C1)C2	MPTP inh 84 | MPTP counter inactive
CCc1ccc(OCC(=O)NC(NC(=S)Nc2ccccc2C)C(Cl)(Cl)Cl)cc1 (configuration not stated)	MPTP inh 81 | MPTP counter 87
Cc1nccc(-c2cccc(NC(=O)Nc3ccc(Cl)cc3)c2)n1	MPTP inh 83 | MPTP counter 93
COc1ccc(NCC(=O)Nc2ccc(C#N)cc2)cc1Cl	MPTP inh 76 | MPTP counter 84
Cc1cc(C)nc(N/N=C2/CCCC/C2=C\c2ccccc2)n1	none
CCSC1=NSC2=NC(=O)/C(=C\c3coc4ccccc4c3=O)C(=N)N12	MPTP inh 101.0, CHO parental Ca 59.0, OX1R antag-2 54.0 | MPTP counter 74.1
O=C(CC1NCCc2ccccc21)Nc1ccc(Cl)cc1 (configuration not stated)	MPTP inh 61 | MPTP counter inactive | MPTP abs DR 9.1 | MPTP cs DR inactive
COC(=O)c1c(NC(=S)Nc2ccc(C(=O)N3CCOCC3)cc2)sc2c1CCC2	none
Cc1cc(C)c(O)c(CN(C)Cc2cc(Cl)cc(Cl)c2O)c1	MPTP inh 93.7 (no result: OX1R antag-1, CHO parental Ca, OX1R antag-2, GPR7 antagonist) | MPTP counter 86.9
Cc1ccc(C(=O)NC(=S)NNC(=O)c2ccc([N+](=O)[O-])cc2)cc1	none
O=S(=O)(c1ccc2ccccc2c1)n1cnc2ccccc21	none
CCc1c(C)sc(NC(=O)Cc2ccccc2OC)c1C(=O)N1CCOCC1	none
Cc1ccccc1NC(=S)NC(NC(=O)COc1ccccc1)C(Cl)(Cl)Cl (configuration not stated)	MPTP inh 80 | MPTP counter 83
NS(=O)(=O)c1ccc(NC(=O)Nc2ccc(Cl)cc2)cc1	MPTP inh 77 | MPTP counter 85
COc1cccc2oc3cc(C#CC4(O)CCCCC4)ccc3c(=O)c12	none
CCCCc1ccc(NC(=S)NCc2cccc(OC)c2)cc1	MPTP inh 70 | MPTP counter 91
CCCN1CCN(C(=O)c2cc(COc3ccc4ncccc4c3)on2)CC1	MPTP inh 86.1 | MPTP counter 55.6
CC(C)(C)NCC(O)COc1ccccc1C1CCCC1 (configuration not stated)	MPTP inh 95.1 (no result: GPR7 antagonist) | MPTP counter inactive | MPTP abs DR 6.79 | MPTP cs DR 55.6
C=CCn1c(O)c(N=Nc2ccccc2)c2ccccc21	none
COc1cccc(CNn2cnnc2)c1OCc1ccc(F)cc1	none
Cc1ccc(NC(=O)CN2C(=O)NC3(CCCc4ccccc43)C2=O)c(C)c1 (configuration not stated)	none (no result: OX1R antag-1, CHO parental Ca, OX1R antag-2, GPR7 antagonist)
CC(C)(c1ccccc1)c1ccc(OCC(O)CNC2CCN(Cc3ccccc3)CC2)cc1 (configuration not stated)	MPTP inh 68 | MPTP counter inactive
Cc1ccc(NC(=O)Cn2c(=O)oc3cc(S(=O)(=O)N4CCC(C)CC4)ccc32)cc1C	MPTP inh 70, CHO parental Ca 32 | MPTP counter 90
O=S1(=O)c2c(F)cccc2O[C@@H](COCc2ccccc2)CN1CCc1ccc(F)cc1	none (no result: OX1R antag-1, CHO parental Ca, OX1R antag-2, GPR7 antagonist)
CN(Cc1ccccc1)C(=O)c1cnc(Cc2c[nH]c3ccccc23)c(I)c1	none (no result: OX1R antag-1, CHO parental Ca, OX1R antag-2, GPR7 antagonist)
Fc1ccc(Nc2nc(-c3ccncc3)nc3ccccc23)cc1F	MPTP inh 71 | MPTP counter 45
CCOC(=O)c1c(NC(=O)CSc2nc3ccccc3s2)sc(C(C)=O)c1C	MPTP inh 86, CHO parental Ca 36 | MPTP counter 50
O=C(CSc1nc(-c2cccs2)cc(C(F)(F)F)n1)Nc1cc(OCC(F)(F)C(F)F)cc([N+](=O)[O-])c1	MPTP inh 92.7 | MPTP counter 80.4
CSc1nnc2c(n1)[nH]c1c(C)cccc12	none
O=C(NCc1csc(-c2cccs2)n1)Nc1cccc(Cl)c1	MPTP inh 76.2 | MPTP counter 81.8
N#C/C(=C\Nc1ccccc1O)c1nc2ccccc2o1	MPTP inh 77 | MPTP counter 78
Cc1ccc(OCCn2cnc3cc([N+](=O)[O-])ccc3c2=O)cc1	none
COc1cccc(/C=C2/NC(=O)NC2=O)c1OCC(=O)Nc1ccccc1	none
